Experimental data as given in ChEMBL document CHEMBL3994654, “Discovery of phenyl acetamides as potent and selective GPR119 agonists” (Bioorg Med Chem Lett, 2017).
Converted amounts (≈) assume the structure as drawn.

Assays:
[1] = target: T1, Glucose-dependent insulinotropic receptor (Homo sapiens, UniProt Q8TDV5); experiment: Agonist activity at human GPR119 expressed in HEK293 cells assessed as increase in intracellular cAMP level after 60 mins by HTRF assay; type: functional, cell-based
T1 sequence (Q8TDV5 whole entry): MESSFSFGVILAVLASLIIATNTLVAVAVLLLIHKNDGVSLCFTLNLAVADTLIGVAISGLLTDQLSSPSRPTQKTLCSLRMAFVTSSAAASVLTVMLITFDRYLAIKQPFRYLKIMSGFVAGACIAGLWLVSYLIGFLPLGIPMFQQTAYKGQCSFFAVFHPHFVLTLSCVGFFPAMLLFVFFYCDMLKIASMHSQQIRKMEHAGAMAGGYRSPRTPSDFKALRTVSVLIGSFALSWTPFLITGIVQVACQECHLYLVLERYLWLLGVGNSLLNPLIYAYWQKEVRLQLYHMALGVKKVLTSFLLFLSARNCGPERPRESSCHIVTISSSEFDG
Summary of the method: (§1)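 cAMP stimulation is also given as % control at the top concentration, relative to an internal agonist control set at 100% cAMP stimulation. EC50 values are means of at least 2 independent experiments, except for two compounds.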

[2] = target: T2, Glucose-dependent insulinotropic receptor (Mus musculus, UniProt Q7TQP3); experiment: Agonist activity at mouse GPR119 expressed in CHO cells co-expressing Galpha15 assessed as increase in intracellular cAMP level after 60 mins by HTRF assay; type: functional, cell-based; summary of the method: as §1
T2 sequence (Q7TQP3 whole entry): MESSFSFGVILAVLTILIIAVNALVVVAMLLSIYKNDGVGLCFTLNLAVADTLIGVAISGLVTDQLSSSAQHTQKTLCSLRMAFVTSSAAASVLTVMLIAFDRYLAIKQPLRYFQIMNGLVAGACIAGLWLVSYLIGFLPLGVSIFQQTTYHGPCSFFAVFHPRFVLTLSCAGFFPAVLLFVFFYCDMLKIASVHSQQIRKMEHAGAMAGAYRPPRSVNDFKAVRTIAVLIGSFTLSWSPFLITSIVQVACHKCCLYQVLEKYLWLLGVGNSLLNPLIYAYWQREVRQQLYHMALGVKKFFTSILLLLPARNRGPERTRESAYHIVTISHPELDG

[3] = target: T3, Glucose-dependent insulinotropic receptor (Mus musculus) (UniProt Q7TQP3); experiment: Agonist activity at mouse GPR119 expressed in CHO cells co-expressing Galpha15 assessed as increase in intracellular cAMP level after 60 mins by HTRF assay relative to control; type: functional, cell-based
T3 sequence (whole entry): T2 sequence (Q7TQP3 whole entry)
Summary of the method: (§2)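 EC50 values are means of at least 2 independent experiments, with a few single determinations. Maximal response is reported as the percentage of cAMP stimulation at the maximal dose tested, normalised to an internal agonist control set as 100%.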

[4] = target: Voltage-gated inwardly rectifying potassium channel KCNH2 (Homo sapiens, UniProt Q12809)
Voltage-gated inwardly rectifying potassium channel KCNH2, sequence (Q12809 whole entry): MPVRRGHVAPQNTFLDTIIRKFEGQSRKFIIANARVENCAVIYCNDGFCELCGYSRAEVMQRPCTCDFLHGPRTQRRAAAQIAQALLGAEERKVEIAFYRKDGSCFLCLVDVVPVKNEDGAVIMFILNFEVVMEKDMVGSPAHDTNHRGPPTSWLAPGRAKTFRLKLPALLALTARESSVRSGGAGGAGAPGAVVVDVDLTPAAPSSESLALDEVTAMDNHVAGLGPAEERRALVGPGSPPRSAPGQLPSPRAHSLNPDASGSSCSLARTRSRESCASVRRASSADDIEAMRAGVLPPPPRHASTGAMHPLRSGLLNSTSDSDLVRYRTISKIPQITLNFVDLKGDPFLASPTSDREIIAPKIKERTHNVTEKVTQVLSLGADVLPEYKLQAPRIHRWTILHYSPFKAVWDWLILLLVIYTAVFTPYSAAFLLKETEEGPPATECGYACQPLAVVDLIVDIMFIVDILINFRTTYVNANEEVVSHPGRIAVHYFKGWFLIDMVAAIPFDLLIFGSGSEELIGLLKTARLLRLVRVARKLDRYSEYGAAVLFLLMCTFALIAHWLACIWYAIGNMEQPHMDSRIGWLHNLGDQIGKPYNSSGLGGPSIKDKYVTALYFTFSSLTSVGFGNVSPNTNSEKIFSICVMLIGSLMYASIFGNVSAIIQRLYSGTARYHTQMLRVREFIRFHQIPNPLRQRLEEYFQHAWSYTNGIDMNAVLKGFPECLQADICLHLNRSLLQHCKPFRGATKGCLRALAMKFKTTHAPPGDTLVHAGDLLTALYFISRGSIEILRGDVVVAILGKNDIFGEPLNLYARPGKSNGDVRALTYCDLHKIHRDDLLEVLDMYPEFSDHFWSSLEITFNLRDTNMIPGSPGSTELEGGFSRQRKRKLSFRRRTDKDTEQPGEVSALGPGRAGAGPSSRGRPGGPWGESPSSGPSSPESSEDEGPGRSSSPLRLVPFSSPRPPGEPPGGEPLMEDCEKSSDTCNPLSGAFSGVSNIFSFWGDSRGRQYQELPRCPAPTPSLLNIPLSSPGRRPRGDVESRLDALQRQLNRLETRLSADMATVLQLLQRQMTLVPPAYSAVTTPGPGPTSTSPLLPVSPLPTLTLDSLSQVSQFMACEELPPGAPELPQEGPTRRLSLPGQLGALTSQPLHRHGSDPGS

[5] = Kinetic solubility in fasted state simulated intestinal fluid at pH 6.5; type: physicochemical; settings: read-out: Kinetic_solubility
[6] = target: T4, Glucose-dependent insulinotropic receptor (Homo sapiens) (UniProt Q8TDV5); experiment: Agonist activity at human GPR119 expressed in HEK293 cells assessed as increase in intracellular cAMP level after 60 mins by HTRF assay relative to control; type: functional, cell-based; summary of the method: as §2
T4 sequence (whole entry): T1 sequence (Q8TDV5 whole entry)

[7] = Half life in Wistar Han rat at 0.5 mg/kg, iv by LC-MS/MS analysis; type: ADME, organism-based; settings: in vivo

Compound	EC50 [1] [nM]	EC50 [2] [nM]	Activity [3] [%]	IC50 [4] [nM]	solubility kinetic [5] [µM]	Activity [6] [%]	half-life [7] [h]
O=C(Cc1ccc(OCC[C@@H]2C[C@@H]2C2CCN(c3ncc(Cl)cn3)CC2)cc1)NC1CC1	1.8	1.5	91	> 60000	22 (≈ 10 µg/mL)	104	–
O=C(Cc1ccc(OCC[C@@H]2C[C@@H]2C2CCN(c3ncc(Cl)cn3)CC2)cc1F)N1CCC1	0.2	0.4	146	3300	137 (≈ 64.8 µg/mL)	106	6.9
CC(C)c1noc(N2CCC([C@H]3C[C@H]3CCOc3ccc(CC(=O)N4CCC4)c(F)c3)CC2)n1	2	6.7	102	7000	126 (≈ 59.3 µg/mL)	78	1.8
O=C(Cc1ccc(OCC[C@@H]2C[C@@H]2C2CCN(c3ncc(Cl)cn3)CC2)nc1)N1CCC1	9.4	5.1	133	2100	83 (≈ 37.8 µg/mL)	112	–
COCc1cnc(N2CCC([C@H]3C[C@H]3CCOc3ccc(CC(=O)N4CCC4)c(F)c3)CC2)nc1	0.7	1.6	90	19000	152 (≈ 73.4 µg/mL)	82	1.9
O=C(Cc1ccc(OCC[C@@H]2C[C@@H]2C2CCN(c3ncc(Cl)cn3)CC2)c(F)c1)N1CCC1	2.2	1.6	91	–	65 (≈ 30.7 µg/mL)	106	–
O=C(Cc1ccc(OCC[C@@H]2C[C@@H]2C2CCN(c3ncc(Cl)cn3)CC2)cc1)N1CCC1	0.8	0.5	93	7400	97 (≈ 44.1 µg/mL)	82	4.7
